Sampled rows, rich in hits. Any-hit rate of the full collection: about 2%.
TRAIL sens C8 – viability loss with TRAIL in NB7+C8 cells, primary screen, TRAIL sensitizer project, cell-based, ATPlite luminescence | hit rate 1% among 360,000 | inhibition (viability loss, TRAIL sensitization), % at 10 µM | AID 624354, 2012;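 active = compounds causing at least 50% loss of cell viability in the single-dose screen, relative to plate controls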
PPC-1+TRAIL kill – compounds killing PPC-1 cancer cells with TRAIL present, primary screen, TRAIL potentiator project, ATPLite luminescence, uHTS; hit rate 0.41% among 220,000; cell killing (% activity), % at 4 µM or 5 µM; AID 1443, 2008; PPC-1 cells + TRAIL, ATPLite viability luminescence;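 active = cell killing above 50% in the first pass at 4 µM, then a duplicate retest at 5 µM averaging 50% or more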
FLuc stim CS – FLuc activators, initial screening, artefact control for FLuc-dependent activation tests, biochemical, ATPlite luminescence; Luciferin 4-monooxygenase (Photinus pyralis), P08659; ATPlite luciferase biochemical, 10 min; 0 = ATP-free wells, 1 = DMSO control; activation factor at 10 µM; 200,000 tested, under 10 active;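 active = luciferase activation factor, scaled between plate controls, of at least 2 with compound at 10 µM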
Target sequence (P08659 whole entry, looked up): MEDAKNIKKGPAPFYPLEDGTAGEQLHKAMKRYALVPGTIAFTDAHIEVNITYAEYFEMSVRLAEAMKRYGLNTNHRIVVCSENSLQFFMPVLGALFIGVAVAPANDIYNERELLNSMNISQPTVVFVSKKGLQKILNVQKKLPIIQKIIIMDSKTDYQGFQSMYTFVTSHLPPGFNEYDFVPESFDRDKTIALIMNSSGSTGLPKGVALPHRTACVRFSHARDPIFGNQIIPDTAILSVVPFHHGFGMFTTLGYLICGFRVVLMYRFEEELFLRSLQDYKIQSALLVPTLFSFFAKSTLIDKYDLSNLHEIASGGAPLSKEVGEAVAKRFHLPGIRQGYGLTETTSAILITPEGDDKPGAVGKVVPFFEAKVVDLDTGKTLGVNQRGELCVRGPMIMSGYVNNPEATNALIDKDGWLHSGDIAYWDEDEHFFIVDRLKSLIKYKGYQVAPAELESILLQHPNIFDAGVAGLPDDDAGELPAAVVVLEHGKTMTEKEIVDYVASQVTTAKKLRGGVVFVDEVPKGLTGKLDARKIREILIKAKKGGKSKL
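Material: Luciferase/luciferin reagent mix; Doses: test compounds dosed from 2 mM stocks in 100% DMSO; Schedule: 10 min incubation after luciferase reagent addition, room temperature; Measured by: luminescence from luciferase reaction; Read-out: luminescence gain marking luciferase activators.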
HSP90 inh – HSP90 inhibitors, primary screen, cell lysate, luminescence | inhibition, % at 5.6 µM | Rabbit reticulocyte lysate, luciferase refolding luminescence, 3 h | hit rate 0.91% among 290,000 | AID 1789, 2009;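 active = inhibition above the screen-wide mean plus 3 SD, computed separately per campaign, cut at about 16% in these data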;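 note: inhibitors lower the luminescence because luciferase stays unfolded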
FLuc inhib CS – firefly luciferase enzyme inhibitors, primary screen, artefact control for luciferase-based inhibitor screens, biochemical, luminescence, ATPLite | Luciferin 4-monooxygenase (Photinus pyralis), P08659 | 10 min | inhibition, % at 10 µM | hit rate 1.5% among 200,000 | AID 1006, 2008;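 active = inhibition above about 50% when tested at 10 µM, limit read from the data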
Numbers stand for hits; - = inactive; . = not tested or not shown.

SMILES	TRAIL sens C8	PPC-1+TRAIL kill	FLuc stim CS	HSP90 inh	FLuc inhib CS
CC(=O)c1cnc2c(-c3ccccc3)cnn2c1C	-	-	-	-	-
COc1ccc(-c2cc(=O)c3ccccc3n2C)cc1	-	-	-	-	-
COC(=O)c1cccc(CN2C(=O)C(C)Sc3ccc(C(C)=O)cc32)c1 (stereo not drawn)	-	.	.	.	.
[O-]/[N+](=C/c1ccco1)c1ccccc1	-	.	.	-	.
CCCCC[n+]1ccn(C2=C([O-])c3ccccc3C(=O)/C2=N\S(=O)(=O)c2ccccc2)c1	-	-	-	-	-
Cc1ccc(C=Nc2ccc(N(C)C)cc2)o1	-	-	-	-	76
CCOC1=CC2=C(C(=O)C(Cl)=CC2=O)[C@@H]2CN(S(=O)(=O)c3ccc(C)cc3)[C@@H](c3ccccc3)[C@H]12	-	.	.	.	.
N#Cc1ccccc1S(=O)(=O)N1CCN(C(=O)c2cn(-c3ccccc3)nc2-c2cccnc2)CC1	-	.	.	.	.
CN(CC(=O)Nc1ccccc1Br)C(=O)c1ccccc1OCc1ccc(Cl)cc1	-	.	.	.	.
Cc1cccc(C)c1NC(=O)CNC(=O)c1cn(-c2ccccc2)nc1-c1ccccc1	-	.	.	-	.
COCC1CCN(C(=O)c2ccc3nc(Cc4cccc(Cl)c4)oc3c2)CC1	-	.	.	.	.
COc1ccc(/C=C2/SC(=S)N(n3c(C)ccc3C)C2=O)cc1	62	-	-	-	-
COc1ccc(Br)c(Cn2c(C)c(C(=O)NCc3ccc(F)cc3)sc2=O)c1	-	.	.	.	.
COc1ncccc1-c1ccc2nncn2c1	-	.	.	.	.
O=[N+]([O-])c1cc(Cl)ccc1-c1nc(-c2ccccc2)no1	-	-	-	-	67.2
CCOc1cccc2sc(N(CCCN(C)C)C(=O)c3ccc(S(=O)(=O)N4CCc5ccccc5C4)cc3)nc12	68	.	.	-	.
O=C(O)CSc1cc(NS(=O)(=O)c2ccc(Br)cc2)c2ccccc2c1O	48	.	.	-	.
O=C1NC[C@H](CCCCN2C[C@H](Cc3ccc(O)cc3)N(CCc3ccccc3)C(=O)C2=O)N(CC2CCCCC2)C1=O	-	.	.	.	.
CCc1nnc(NC(=O)c2ccc(Cl)nc2)s1	-	-	-	-	53.1
Cc1ccc(Nc2nc(CSc3nnc(-c4ccccc4)n3C)cs2)cc1	50	-	-	-	86
O=C(O)c1cccc(NC(=O)c2ccc(Cl)c(S(=O)(=O)N3CCCCCC3)c2)c1	-	-	-	-	65.4
CCOC(=O)C1(Cc2cccc(OC)c2)CCN(Cc2cccc(OC)c2O)CC1	-	-	-	-	-
COc1cc2c3nnc(-c4ccc(F)cc4)c-3cn(Cc3cccc(C)c3)c2cc1OC	59.2	-	-	-	-
Oc1ccc(C[C@H]2CNC(=S)N2CC2CCCN2C[C@H](Cc2ccc(O)cc2)N2C[C@H](Cc3ccc(O)cc3)N(CC3CCCCC3)C2=S)cc1 (stereo partly drawn)	-	.	.	.	.
CCCCN1C(=O)C(C(=O)OCc2ccccc2)CC2=C1CCCC2=O (stereo not drawn)	-	.	.	.	.
SMILES	TRAIL sens C8	PPC-1+TRAIL kill	FLuc stim CS	HSP90 inh	FLuc inhib CS
O=C(N/N=C/c1cccc(F)c1)c1ccc(Cl)cc1	-	-	-	-	57.6
COC(=O)c1ccc(-c2nc3cc(N)ccc3o2)cc1	56	-	-	-	83
CCc1nc2c(OCCC3CCCCC3)cccn2c1N(C)C(=O)c1ccccc1F	-	.	.	.	.
Cc1cc(C(=O)O)ccc1-n1c(C)cc(/C=C(/C#N)C(=O)Nc2ccccc2)c1C	-	-	-	-	-
COc1ccc(-c2csc(C3=C(O)CN(CCCN4CCCC4=O)C3=N)n2)cc1OC	-	-	-	-	55.9
CC(C)c1nnc(NC(=O)c2nc(S(=O)(=O)Cc3ccc(F)cc3)ncc2Cl)s1	94	.	.	-	.
C(=NNc1ccc2ccccc2n1)c1ccccn1	87.2	.	.	.	.
O=C(Nc1ccc2c(c1)OCO2)c1cccc(Cl)c1	-	-	-	-	-
COc1ccc2c(=O)cc(-c3ccccc3)n(C)c2c1	55	-	-	-	-
O=C(Nc1ccccc1)Nc1cc(Cl)cc(Cl)c1	-	-	-	-	-
CCc1cc2c3c([nH]c2cc1S(=O)(=O)NCCCOC)CC(C)(C)CC3=O	-	.	.	-	.
Cc1cc(NC(=O)CSc2nc(-c3cccs3)nc3ccccc23)no1	-	.	.	.	.
Cc1c(Cl)cccc1NC(=O)CSc1nc(=O)n(CCCN2CCOCC2)c2c1CCCC2	-	.	.	.	.
c1ccc2oc(C3=NNC(=NC4CC4)SC3)cc2c1	-	-	-	-	78.7
Cc1nn(C)cc1/C=C/C(=O)c1ccc(O)cc1	-	-	-	-	57
Cc1ccc(C)c(N2C(=O)CC(Cc3ccccc3)C2=O)c1 (stereo not drawn)	-	.	.	-	.
CC12CCC(=O)N1C(C(=O)Nc1nc3ccccc3s1)CS2 (stereo not drawn)	-	.	.	.	.
CSc1nnc(NC(=O)c2nc(S(=O)(=O)Cc3cccc(C)c3)ncc2Cl)s1	84	.	.	-	.
Cc1ccc(C(=O)N/N=C\c2cccc(OC(=O)c3cccc(F)c3)c2)cn1	54	.	.	-	.
Nc1nonc1-c1noc(COc2ccccc2Cl)n1	-	-	-	-	-
O=C(COc1ccccc1Cl)Nc1ccc(Cl)cn1	50	-	-	-	69
CCOC(=O)/C(=C/c1ccc(OC(F)F)cc1)C1=Nn2c(nnc2-c2ccc(Cl)cc2)SC1	90.4	.	.	.	.
O=C(c1ccco1)N1CCN(c2ccc([N+](=O)[O-])cc2F)CC1	-	.	.	-	.
Cc1cc(O)c(/C=N/Nc2ccc(F)cc2)c(=O)o1	-	-	-	-	68.0
O=C(N/N=C/c1ccncc1)c1cccc(NC(=O)c2ccc(Cl)cc2)c1	-	-	-	-	-
SMILES	TRAIL sens C8	PPC-1+TRAIL kill	FLuc stim CS	HSP90 inh	FLuc inhib CS
Cc1ccc(S(=O)(=O)Nc2ccc(-c3cn4ccc(C)cc4n3)cc2)cc1	-	-	-	-	-
Clc1ccc(OCc2nc(-c3ccccn3)no2)c(Br)c1	52	-	-	-	70
O=C(NCc1cccnc1)c1c[nH]c2cc3c(cc2c1=O)OCCO3	-	-	-	16.4	-
CCNC(=S)NNC(=O)c1cc(-c2ccc(OC)cc2)nc2ccccc12	89	88	-	-	96
CCCCNC(=O)O[C@@H]1C[C@H]2CCC(=O)N3CC[C@@H](C1)[C@@H]23	-	.	.	-	.
O=C(Nc1ccc(C(=O)O)cc1)/C(=C\C=C\c1ccccc1)NC(=O)c1ccccc1Br	50	.	.	-	.
COC(=O)[C@H]1C[C@@]2(O)CN(S(=O)(=O)c3ccc(C)cc3)C[C@@]2(OC(=O)NCc2ccccc2)C[C@H]1C(=O)OC	-	.	.	.	.

Screening data deposited in PubChem BioAssay by several laboratories.
